In ChEMBL document CHEMBL3611998, “Syntheses and studies of new forms of N-sulfonyloxy β-lactams as potential antibacterial agents and β-lactamase inhibitors” (Bioorg Med Chem, 2015):
The source made the active and inactive calls. The calls are words filed in the database; no cut-off is given here.

Columns and labels:
Escherichia coli [1] = experiment: Antimicrobial activity against Escherichia coli DC2 at 2 mM incubated for 20 hrs by agar diffusion assay; type: functional; settings: for zone of inhibition at 2000 µM: DC2, 20 h, read-out: DIZ
Summary of the method: (§1)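 The test solution was made as 20 mM in DMSO and diluted 10-fold in MeOH to 2 mM. Overnight LB cultures were adjusted to a 0.5 McFarland standard ([…] in 0.9% saline), and 0.1 mL was seeded into 34 mL Mueller-Hinton No. 2 agar at 47–50 °C. 50 μL was placed in 9.0 mm wells. Plates were incubated at 37 °C for 20 h, and inhibition zone diameters were measured by caliper.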

Escherichia coli [2] = experiment: Antimicrobial activity against Escherichia coli DC0 at 2 mM incubated for 20 hrs by agar diffusion assay; type: functional; settings: for zone of inhibition at 2000 µM: DC0, 20 h, read-out: DIZ; summary of the method: as §1
Staphylococcus aureus [3] = experiment: Antimicrobial activity against Staphylococcus aureus SG511 at 2 mM incubated for 20 hrs by agar diffusion assay; type: functional; settings: for zone of inhibition at 2000 µM: SG511, 20 h, read-out: DIZ; summary of the method: as §1
Mycolicibacterium vaccae [4] = experiment: Antimicrobial activity against Mycobacterium vaccae IMET 10670 at 2 mM incubated for 48 hrs by agar diffusion assay; type: functional; settings: for zone of inhibition at 2000 µM: IMET 10670, 48 h, read-out: DIZ
Summary of the method: (§2)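 Seeded-agar well diffusion: 2 mM test solution (from 20 mM DMSO stock, diluted 10-fold in MeOH), 50 μL per 9.0 mm well. Inoculum was 0.1 mL of a 0.5 McFarland saline suspension ([…]) in 34 mL Mueller-Hinton No. 2 agar. Incubation was at 37 °C for 48 h, with plates photographed after 3 days. Zone diameters were measured by caliper.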

Pseudomonas aeruginosa [5] = experiment: Antimicrobial activity against Pseudomonas aeruginosa K799/61 at 2 mM incubated for 20 hrs by agar diffusion assay; type: functional; settings: K799/61, 20 h, read-out: DIZ; summary of the method: as §1
Micrococcus luteus [6] = experiment: Antimicrobial activity against Micrococcus luteus ATCC 10240 at 2 mM incubated for 20 hrs by agar diffusion assay; type: functional; settings: for zone of inhibition at 2000 µM: ATCC 10240, 20 h, read-out: DIZ; summary of the method: as §1
Pseudomonas aeruginosa [7] = experiment: Antimicrobial activity against wild type Pseudomonas aeruginosa K799 at 2 mM incubated for 20 hrs by agar diffusion assay; type: functional; settings: K799, 20 h, read-out: DIZ; summary of the method: as §1
Acinetobacter baumannii = experiment: Antimicrobial activity against Acinetobacter baumannii ATCC 17961 at 2 mM incubated for 20 hrs by agar diffusion assay; type: functional; settings: for zone of inhibition at 2000 µM: ATCC 17961, 20 h, read-out: DIZ; summary of the method: as §1
Bacillus spizizenii [8] = experiment: Antimicrobial activity against Bacillus subtilis ATCC 6633 at 2 mM incubated for 20 hrs by agar diffusion assay; type: functional; settings: ATCC 6633, 20 h, read-out: DIZ; summary of the method: as §1
Burkholderia dolosa = experiment: Antimicrobial activity against Burkholderia dolosa at 2 mM incubated for 20 hrs by agar diffusion assay; type: functional; settings: read-out: DIZ; summary of the method: as §1
Mycolicibacterium vaccae [9] = experiment: Antimicrobial activity against Mycobacterium vaccae IMET 10670 assessed as unclear inhibition zone at 2 mM incubated for 48 hrs by agar diffusion assay; type: functional; settings: IMET 10670, 48 h, read-out: DIZ; summary of the method: as §2
Escherichia coli [10] = experiment: Antimicrobial activity against Escherichia coli DC2 assessed as very very unclear inhibition zone at 2 mM incubated for 20 hrs by agar diffusion assay; type: functional; settings: DC2, 20 h, read-out: DIZ; summary of the method: as §1
Bacillus spizizenii [11] = experiment: Antimicrobial activity against Bacillus subtilis ATCC 6633 assessed as very unclear inhibition zone at 2 mM incubated for 20 hrs by agar diffusion assay; type: functional; settings: ATCC 6633, 20 h, read-out: DIZ; summary of the method: as §1
Staphylococcus aureus [12] = experiment: Antimicrobial activity against Staphylococcus aureus SG511 assessed as unclear inhibition zone at 2 mM incubated for 20 hrs by agar diffusion assay; type: functional; settings: SG511, 20 h, read-out: DIZ; summary of the method: as §1
Micrococcus luteus [13] = experiment: Antimicrobial activity against Micrococcus luteus ATCC 10240 assessed as very unclear inhibition zone at 2 mM incubated for 20 hrs by agar diffusion assay; type: functional; settings: ATCC 10240, 20 h, read-out: DIZ; summary of the method: as §1
Staphylococcus aureus [14] = experiment: Antimicrobial activity against Staphylococcus aureus SG511 assessed as very unclear inhibition zone at 2 mM incubated for 20 hrs by agar diffusion assay; type: functional; settings: SG511, 20 h, read-out: DIZ; summary of the method: as §1
[15] = Inhibition of beta-lactamase AmpC (unknown origin) using nitrocefin substrate incubated for 10 mins
Summary of the method: (§3)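 Enzyme was preincubated with inhibitor at rt for 10 min in 50 mM sodium phosphate pH 7 with 0.1 mg/mL BSA. Inhibitor was tested at final concentrations of 160 μM to 3 nM (1:3 series, 8 points). Nitrocefin was then added at 50 μM, and hydrolysis was followed as OD 495 nm over time.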

[16] = Inhibition of beta-lactamase SHV-12 (unknown origin) using nitrocefin substrate incubated for 10 mins
Summary of the method: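 SHV-12 was added as 50 μL of a 0.111 mg/mL solution and preincubated for 10 min at rt with inhibitor (final 160 μM to 3 nM, 1:3 dilutions). Buffer was 50 mM sodium phosphate pH 7 with 0.1 mg/mL BSA. Reaction was started with 10 μM nitrocefin and followed as OD 495 nm over time.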

[17] = Inhibition of beta-lactamase NDM1 (unknown origin) using imipenem substrate incubated for 10 mins
Summary of the method: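 NDM-1 was added as 50 μL of a 0.110 mg/mL solution and preincubated with inhibitor (final 160 μM to 3 nM, 8-point 1:3 series) for 10 min at rt. Buffer was 50 mM sodium phosphate pH 7 with 0.1 mg/mL BSA. 10 μM imipenem was then added, and its disappearance was monitored over time.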

[18] = Inhibition of beta-lactamase PAM-2035 (unknown origin) using nitrocefin substrate incubated for 10 mins
[19] = Inhibition of beta-lactamase CTX-M-14 (unknown origin) using nitrocefin substrate incubated for 10 mins; summary of the method: as §3
[20] = Inhibition of beta-lactamase OXA-48 (unknown origin) using nitrocefin substrate incubated for 10 mins; summary of the method: as §3
[21] = Inhibition of beta-lactamase KPC-2 (unknown origin) using nitrocefin substrate incubated for 10 mins; summary of the method: as §3
Micrococcus luteus [22] = experiment: Antimicrobial activity against Micrococcus luteus ATCC 10240 assessed as unclear inhibition zone at 2 mM incubated for 20 hrs by agar diffusion assay; type: functional; settings: ATCC 10240, 20 h, read-out: DIZ; summary of the method: as §1
Mycolicibacterium vaccae [23] = experiment: Antimicrobial activity against Mycobacterium vaccae IMET 10670 assessed as very unclear inhibition zone at 2 mM incubated for 48 hrs by agar diffusion assay; type: functional; settings: IMET 10670, 48 h, read-out: DIZ; summary of the method: as §2

SMILES	zone of inhibition at 2000 µM (Escherichia coli [2]) [mm]	zone of inhibition at 2000 µM (Staphylococcus aureus [3]) [mm]	zone of inhibition at 2000 µM (Mycolicibacterium vaccae [4]) [mm]	zone of inhibition at 2000 µM (Pseudomonas aeruginosa [5]) [mm]	zone of inhibition at 2000 µM (Micrococcus luteus [6]) [mm]	zone of inhibition at 2000 µM (Pseudomonas aeruginosa [7]) [mm]	zone of inhibition at 2000 µM (Acinetobacter baumannii) [mm]	zone of inhibition at 2000 µM (Bacillus spizizenii [8]) [mm]	zone of inhibition at 2000 µM (Burkholderia dolosa) [mm]	zone of inhibition at 2000 µM (Escherichia coli [10]) [mm]	further results
Cc1ccc(S(=O)(=O)ON2C(=O)CC2Cn2cc(CNC(=O)c3ccccc3)nn2)cc1 (stereo not given)	0	0	0	0	0	0	0	0	0		zone of inhibition at 2000 µM (Escherichia coli [1]): 0 mm
Cc1ccc(S(=O)(=O)ON2C(=O)CC2CBr)cc1 (stereo not given)	0			0		0			0	13	zone of inhibition at 2000 µM (Mycolicibacterium vaccae [9]): 17 mm; diameter of the inhibition zone (DIZ) (Staphylococcus aureus [3]): Active; zone of inhibition at 2000 µM (Bacillus spizizenii [11]): 11 mm; diameter of the inhibition zone (DIZ) (Micrococcus luteus [6]): Active; diameter of the inhibition zone (DIZ) (Acinetobacter baumannii): Active
COc1ccc(S(=O)(=O)ON2C(=O)CC2CBr)cc1 (stereo not given)	0	0		0	0	0	0		0	15	zone of inhibition at 2000 µM (Mycolicibacterium vaccae [9]): 17 mm; zone of inhibition at 2000 µM (Bacillus spizizenii [11]): 11 mm
O=C1CC(CBr)N1OS(=O)(=O)c1ccc([N+](=O)[O-])cc1[N+](=O)[O-] (stereo not given)	0		32	0		0	0	22	0	15	zone of inhibition at 2000 µM (Staphylococcus aureus [12]): 14 mm; zone of inhibition at 2000 µM (Micrococcus luteus [13]): 16 mm; zone of inhibition at 2000 µM (Staphylococcus aureus [14]): 23 mm
CC(C)c1cc(C(C)C)c(S(=O)(=O)ON2C(=O)CC2CBr)c(C(C)C)c1 (stereo not given)	0	0		0		0	0	0	0		diameter of the inhibition zone (DIZ) (Escherichia coli [1]): Active; zone of inhibition at 2000 µM (Mycolicibacterium vaccae [9]): 14 mm; Ki [15]: > 160 µM; Ki [16]: > 160 µM; Ki [17]: > 160 µM; Ki [18]: > 160 µM; zone of inhibition at 2000 µM (Micrococcus luteus [13]): 19 mm; Ki [19]: > 160 µM; Ki [20]: > 160 µM; Ki [21]: > 160 µM
CCOC(=O)c1cn(CC2CC(=O)N2OS(=O)(=O)c2ccc(C)cc2)nn1 (stereo not given)	0	0	0	0	0	0	0		0		zone of inhibition at 2000 µM (Escherichia coli [1]): 0 mm; zone of inhibition at 2000 µM (Bacillus spizizenii [11]): 15 mm
O=C1CC(CBr)N1OS(=O)(=O)c1cccc2ccccc12 (stereo not given)	0			0		0	0	12	0		zone of inhibition at 2000 µM (Staphylococcus aureus [12]): 14 mm; zone of inhibition at 2000 µM (Escherichia coli [1]): 0 mm; Ki [15]: > 160 µM; Ki [16]: 0.198 µM; Ki [17]: > 160 µM; Ki [18]: > 160 µM; zone of inhibition at 2000 µM (Micrococcus luteus [22]): 13.5 mm; Ki [19]: > 160 µM; Ki [20]: 4.67 µM; Ki [21]: > 160 µM; zone of inhibition at 2000 µM (Mycolicibacterium vaccae [23]): 16 mm
CN(C)c1cccc2c(S(=O)(=O)ON3C(=O)CC3CBr)cccc12 (stereo not given)		13	16	0	12	0	0	0	0	14	diameter of the inhibition zone (DIZ) (Escherichia coli [2]): Active
O=C1CC(CBr)N1OS(=O)(=O)c1cccs1 (stereo not given)	0	0	0	0	0	0	0	0	0	16	
O=C1CC(CBr)N1OS(=O)(=O)c1ccc([N+](=O)[O-])cc1 (stereo not given)	0		0	0	0	0	11	14	0	14	diameter of the inhibition zone (DIZ) (Staphylococcus aureus [3]): Active
Cc1ccc(S(=O)(=O)ON2C(=O)CC2CSC2=NCCS2)cc1 (stereo not given)	0			0	0	0	0	0	0	14	diameter of the inhibition zone (DIZ) (Staphylococcus aureus [3]): Active; diameter of the inhibition zone (DIZ) (Mycolicibacterium vaccae [4]): Active
